In publication PMC7340344 (Journal of medicinal chemistry, 2020):
Counter-ions that a name gives are not always drawn.

Legend:
PCAF = PCAF (Homo sapiens, UniProt Q92831); test: Inhibition of PCAF; format: biochemical
p300 HAT = molecular target: T1, p300 HAT (Homo sapiens, UniProt Q09472); test: Steady-state enzyme kinetics, mode of inhibition; format: biochemical
T1 sequence (Q09472 1195-1673): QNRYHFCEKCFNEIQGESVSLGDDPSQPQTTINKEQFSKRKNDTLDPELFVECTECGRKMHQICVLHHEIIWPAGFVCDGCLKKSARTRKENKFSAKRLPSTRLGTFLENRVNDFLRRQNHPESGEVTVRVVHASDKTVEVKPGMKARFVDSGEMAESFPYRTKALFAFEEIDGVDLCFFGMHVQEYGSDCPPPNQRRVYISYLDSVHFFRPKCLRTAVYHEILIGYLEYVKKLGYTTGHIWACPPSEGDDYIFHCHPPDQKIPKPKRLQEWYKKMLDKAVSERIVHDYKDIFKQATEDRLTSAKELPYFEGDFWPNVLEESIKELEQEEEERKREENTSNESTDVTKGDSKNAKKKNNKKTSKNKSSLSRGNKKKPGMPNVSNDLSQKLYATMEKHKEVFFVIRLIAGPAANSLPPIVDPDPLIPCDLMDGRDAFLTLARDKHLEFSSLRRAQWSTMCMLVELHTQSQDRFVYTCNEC
Outline: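 Radiometric filter-binding assay with recombinant human GST-p300 HAT domain (residues 1195-1673) expressed in E. coli, at 10 nM. Enzyme was preincubated with test compound for 10 min at 25 °C in 50 mM phosphate, pH 7.0, with 0.01% Brij-35. Histone H3 (1-21) peptide and 3H-Ac-CoA/Ac-CoA started the reaction, with Ac-CoA or peptide concentration varied. After 30 min at 25 °C, formic acid stopped it; peptide was captured on P81 paper, washed with NaHCO3 and scintillation-counted.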

MCF-7 = test: Cell growth inhibition, MCF-7; format: cell-based; conditions: Homo sapiens, MCF7, read-out: Antiproliferative activity EC50 (μM), MCF-7
Kasumi-1 leukemia cells = test: Western blot of cellular histone acetylation; format: cell-based; conditions: Kasumi-1 cells, 12h, 5 and 10 μM
Outline: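 Kasumi-1 cells (10^6/well) were exposed to test compound at 0, 5 and 10 μM for 12 h. Total histones were extracted by kit, and 2 μg per lane were separated by SDS-PAGE and transferred to PVDF. Blots were probed with antibodies to H3K9Ac, H3K18Ac, H3K27Ac and total H3, then with an anti-rabbit IgG secondary.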

[1] = tested on: ER+ breast cancer MCF-7 cells; test: RNA sequencing and gene set enrichment analysis; format: cell-based, human; conditions: MCF-7, 6 μM, 48 hours, with estradiol 10 nM; p < 0.001
Outline: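 MCF-7 cells were starved for 7 days in phenol red-free DMEM with 10% charcoal-treated FBS. They were then given test compound (6 μM) or DMSO, with or without estradiol (10 nM), for 48 h. Total RNA was sequenced as stranded, rRNA-depleted libraries (HiSeq 2500, paired-end) and mapped to hg38. FPKM values were quantile-normalized and analysed by GSEA against MSigDB and the siRNA p300-knockdown signature (GSE31873, C4–2B cells).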

Myst3 = Myst3 (Homo sapiens, UniProt Q92794); test: Inhibition of Myst3; format: biochemical
Myst3, sequence (Q92794 whole entry): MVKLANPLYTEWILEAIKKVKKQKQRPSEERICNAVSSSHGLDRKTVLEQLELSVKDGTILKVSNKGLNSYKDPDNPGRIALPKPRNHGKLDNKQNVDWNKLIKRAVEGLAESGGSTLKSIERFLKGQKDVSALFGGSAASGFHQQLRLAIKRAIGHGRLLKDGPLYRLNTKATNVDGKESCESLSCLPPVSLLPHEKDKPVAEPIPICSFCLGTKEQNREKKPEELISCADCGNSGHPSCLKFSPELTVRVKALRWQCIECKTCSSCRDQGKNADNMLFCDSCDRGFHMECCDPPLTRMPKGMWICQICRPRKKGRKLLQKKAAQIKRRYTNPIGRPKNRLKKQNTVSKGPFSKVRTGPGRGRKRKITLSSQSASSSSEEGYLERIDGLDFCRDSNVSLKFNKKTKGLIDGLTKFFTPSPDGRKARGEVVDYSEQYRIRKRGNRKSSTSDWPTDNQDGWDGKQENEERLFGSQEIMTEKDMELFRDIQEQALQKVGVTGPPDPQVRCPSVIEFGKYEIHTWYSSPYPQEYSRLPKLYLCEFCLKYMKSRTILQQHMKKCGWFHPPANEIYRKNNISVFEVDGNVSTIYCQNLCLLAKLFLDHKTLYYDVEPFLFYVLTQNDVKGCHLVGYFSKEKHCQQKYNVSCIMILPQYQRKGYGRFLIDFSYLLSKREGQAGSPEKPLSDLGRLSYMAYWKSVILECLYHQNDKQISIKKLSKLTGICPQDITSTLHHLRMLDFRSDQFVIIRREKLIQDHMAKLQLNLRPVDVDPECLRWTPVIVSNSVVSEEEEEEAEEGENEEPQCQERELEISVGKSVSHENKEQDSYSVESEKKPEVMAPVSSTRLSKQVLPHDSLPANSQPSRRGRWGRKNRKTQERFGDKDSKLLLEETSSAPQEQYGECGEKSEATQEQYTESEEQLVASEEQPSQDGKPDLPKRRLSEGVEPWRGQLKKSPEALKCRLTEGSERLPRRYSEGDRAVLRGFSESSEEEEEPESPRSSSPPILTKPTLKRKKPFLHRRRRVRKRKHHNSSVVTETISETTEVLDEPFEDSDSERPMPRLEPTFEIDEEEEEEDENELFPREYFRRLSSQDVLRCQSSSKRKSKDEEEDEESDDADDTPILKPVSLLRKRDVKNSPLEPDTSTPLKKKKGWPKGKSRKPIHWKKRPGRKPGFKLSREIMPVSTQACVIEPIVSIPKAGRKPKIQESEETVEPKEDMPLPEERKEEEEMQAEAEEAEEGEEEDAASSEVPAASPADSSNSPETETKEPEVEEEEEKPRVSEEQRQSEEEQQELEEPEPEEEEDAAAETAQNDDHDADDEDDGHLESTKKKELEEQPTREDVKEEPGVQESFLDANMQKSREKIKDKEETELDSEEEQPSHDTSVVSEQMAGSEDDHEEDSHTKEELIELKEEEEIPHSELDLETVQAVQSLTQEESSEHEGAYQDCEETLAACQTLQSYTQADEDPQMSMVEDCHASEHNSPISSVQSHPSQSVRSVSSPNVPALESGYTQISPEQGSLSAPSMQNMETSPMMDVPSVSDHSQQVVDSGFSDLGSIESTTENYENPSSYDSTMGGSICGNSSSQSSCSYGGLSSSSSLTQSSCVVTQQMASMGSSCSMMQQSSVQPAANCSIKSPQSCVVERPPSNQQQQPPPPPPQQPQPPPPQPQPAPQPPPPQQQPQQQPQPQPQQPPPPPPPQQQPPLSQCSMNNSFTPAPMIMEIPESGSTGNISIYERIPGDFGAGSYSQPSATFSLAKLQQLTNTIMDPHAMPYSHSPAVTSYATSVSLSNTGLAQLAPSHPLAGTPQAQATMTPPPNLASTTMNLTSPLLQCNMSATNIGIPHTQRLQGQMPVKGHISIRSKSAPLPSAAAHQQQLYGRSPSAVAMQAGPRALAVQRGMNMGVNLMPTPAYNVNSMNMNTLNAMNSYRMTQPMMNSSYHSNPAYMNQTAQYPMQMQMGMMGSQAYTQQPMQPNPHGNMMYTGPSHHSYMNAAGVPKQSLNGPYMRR

LSD1 = LSD1 (Homo sapiens, UniProt O60341); test: Inhibition of LSD1; format: biochemical
p300/CBP HAT = conditions: cited from earlier work
p300 HAT and histone H4 = molecular target: T2, p300 HAT and histone H4 (Homo sapiens, UniProt Q09472); test: Alpha assay, binding between p300 HAT and histone H4 peptide
T2 sequence (Q09472 1287-1663 limits assumed): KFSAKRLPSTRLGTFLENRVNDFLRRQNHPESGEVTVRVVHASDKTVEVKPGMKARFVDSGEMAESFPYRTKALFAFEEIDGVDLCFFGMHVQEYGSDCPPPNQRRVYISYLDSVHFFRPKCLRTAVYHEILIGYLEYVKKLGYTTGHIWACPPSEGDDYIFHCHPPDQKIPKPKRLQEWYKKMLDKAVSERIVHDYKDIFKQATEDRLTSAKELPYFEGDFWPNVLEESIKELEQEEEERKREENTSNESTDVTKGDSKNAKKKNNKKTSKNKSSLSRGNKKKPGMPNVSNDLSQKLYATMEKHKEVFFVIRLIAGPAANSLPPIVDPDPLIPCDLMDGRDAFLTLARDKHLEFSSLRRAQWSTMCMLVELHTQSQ

PCAF, sequence (Q92831 whole entry): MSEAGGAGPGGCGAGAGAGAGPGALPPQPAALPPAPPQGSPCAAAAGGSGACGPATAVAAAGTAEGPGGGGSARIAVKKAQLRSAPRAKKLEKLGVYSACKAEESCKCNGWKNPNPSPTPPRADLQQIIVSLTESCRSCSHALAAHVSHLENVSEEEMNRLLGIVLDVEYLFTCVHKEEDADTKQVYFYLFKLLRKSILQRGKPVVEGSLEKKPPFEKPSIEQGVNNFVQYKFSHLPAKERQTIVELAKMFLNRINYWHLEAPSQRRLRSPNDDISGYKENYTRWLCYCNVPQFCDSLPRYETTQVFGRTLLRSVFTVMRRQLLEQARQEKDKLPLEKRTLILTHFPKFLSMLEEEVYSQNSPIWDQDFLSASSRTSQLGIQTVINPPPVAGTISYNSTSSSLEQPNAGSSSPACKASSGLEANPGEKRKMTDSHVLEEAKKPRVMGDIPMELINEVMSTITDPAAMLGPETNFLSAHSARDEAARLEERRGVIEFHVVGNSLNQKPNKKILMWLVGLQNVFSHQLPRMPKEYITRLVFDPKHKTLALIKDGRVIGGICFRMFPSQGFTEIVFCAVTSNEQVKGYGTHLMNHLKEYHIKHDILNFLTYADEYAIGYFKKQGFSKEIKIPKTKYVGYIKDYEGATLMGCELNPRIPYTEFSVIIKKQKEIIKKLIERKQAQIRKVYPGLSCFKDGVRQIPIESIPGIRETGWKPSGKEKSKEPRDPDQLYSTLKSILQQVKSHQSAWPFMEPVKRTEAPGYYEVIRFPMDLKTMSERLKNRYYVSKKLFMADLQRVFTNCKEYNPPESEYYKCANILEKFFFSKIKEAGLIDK

Compound: CC(C)(C)c1ccc(-c2cc(CNCC3CCNCC3)sc2-c2ccc(C(C)(C)C)cc2)cc1 [Compound 12, 1-(4,5-bis(4-(tert-Butyl)phenyl)thiophen-2-yl)-N-(piperidin-4-ylmethyl)methanamine hydrochloride]
- inhibition of PCAF activity at 50 μM (PCAF): did not significantly inhibit
- mode of inhibition against the cofactor Ac-CoA (p300 HAT; Ac-CoA 0.5 - 8 μM (0.07-[…] Km)): non-competitive
- mode of inhibition against the substrate histone (p300 HAT; histone peptide 2 - 100 μM): competitive
- EC50 (MCF-7): ~3 µM
- cellular acetylation of histone H3K9, H3K18 and H3K27 (Kasumi-1 leukemia cells): significantly inhibit
- NES, gene set upregulated by estradiol [1]: −9.19
- NES, genes suppressed by estradiol [1]: 7.41
- normalized enrichment score (NES), genes suppressed by p300 knockdown (GSE31873) [1]: −3.32
- inhibition of Myst3 activity at 50 μM (Myst3): did not significantly inhibit
- inhibition of LSD1 activity at 50 μM (LSD1): did not significantly inhibit

Compound: CNC(=O)Nc1ccc2c(c1)CC[C@@]21OC(=O)N(CC(=O)N(Cc2ccc(F)cc2)[C@@H](C)C(F)(F)F)C1=O [Compound A-485, reference compound]
- mode of inhibition (p300/CBP HAT): competitive against the enzyme cofactor acetyl coenzyme A (Ac-CoA)
- effect on binding between p300 HAT and histone H4 (in words) (p300 HAT and histone H4): did not affect the binding
